From ChEMBL document CHEMBL5058577, “EUbOPEN Chemogenomics Library 2 (Multiplex)” (2022)

Test system: Fibroblast
Test: Multiplex assay against human fibroblast
Type: toxicity, cell-based
Method in brief: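 With compound added, live cells were imaged on a CQ1 microscope at 37°C and 5% CO2; staining with Hoechst33342, BioTracker Green Microtubule Cytoskeleton Dye, MitoTracker Red and Annexin V Alexa Fluor 680 had been done at seeding. The CellPathfinder machine-learning gating scheme split cells into Hoechst high-intensity objects or normal cells, normal cells into healthy, pyknosed or fragmented nuclei, and pyknosed cells into mitotic or apoptotic. The tubulin, mitochondrial-mass and membrane-permeability phenotypes are per cents of healthy-nucleus cells.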

[1] = 12 h, 1 µM, compound concentration 1 uM, replicate 1
[2] = 12 h, 1 µM, compound concentration 1 uM, replicate 2
[3] = 12 h, 10 µM, compound concentration 10 uM, replicate 1
[4] = 12 h, 10 µM, compound concentration 10 uM, replicate 2
[5] = 24 h, 1 µM, compound concentration 1 uM, replicate 1
[6] = 24 h, 1 µM, compound concentration 1 uM, replicate 2
[7] = 24 h, 10 µM, compound concentration 10 uM, replicate 1
[8] = 24 h, 10 µM, compound concentration 10 uM, replicate 2
[9] = 48 h, 1 µM, compound concentration 1 uM, replicate 1
[10] = 48 h, 1 µM, compound concentration 1 uM, replicate 2
[11] = 48 h, 10 µM, compound concentration 10 uM, replicate 1
[12] = 48 h, 10 µM, compound concentration 10 uM, replicate 2

SMILES: O=C(O)c1cc2ccccc2c(Cc2c(O)c(C(=O)O)cc3ccccc23)c1O [PAMOIC ACID]
- Population Apoptotic (%) [1]: 54%
- Population Fragmented Nuclei (%) [1]: 10%
- Population Healthy Nuclei (%) [1]: 81%
- Population Hoechst High Intensity Objects (%) [1]: 2%
- Population Membrane Permeable-Phenotype (%) [1]: 0%
- Population Mitochondria Different-Phenotype (%) [1]: 2%
- Population Mitotic Cells (%) [1]: 45%
- Population Normal (%) [1]: 97%
- Population Pyknosed Nuclei (%) [1]: 7%
- Population Tubulin-Different-Phenotype (%) [1]: 20%
- Total Cell Count [1]: 147
- Population Apoptotic (%) [2]: 32%
- Population Fragmented Nuclei (%) [2]: 23%
- Population Healthy Nuclei (%) [2]: 56%
- Population Hoechst High Intensity Objects (%) [2]: 6%
- Population Membrane Permeable-Phenotype (%) [2]: 6%
- Population Mitochondria Different-Phenotype (%) [2]: 8%
- Population Mitotic Cells (%) [2]: 67%
- Population Normal (%) [2]: 93%
- Population Pyknosed Nuclei (%) [2]: 19%
- Population Tubulin-Different-Phenotype (%) [2]: 34%
- Total Cell Count [2]: 154
- Population Apoptotic (%) [3]: 40%
- Population Fragmented Nuclei (%) [3]: 7%
- Population Healthy Nuclei (%) [3]: 80%
- Population Hoechst High Intensity Objects (%) [3]: 4%
- Population Membrane Permeable-Phenotype (%) [3]: 1%
- Population Mitochondria Different-Phenotype (%) [3]: 5%
- Population Mitotic Cells (%) [3]: 60%
- Population Normal (%) [3]: 95%
- Population Pyknosed Nuclei (%) [3]: 11%
- Population Tubulin-Different-Phenotype (%) [3]: 23%
- Total Cell Count [3]: 132
- Population Apoptotic (%) [4]: 37%
- Population Fragmented Nuclei (%) [4]: 24%
- Population Healthy Nuclei (%) [4]: 51%
- Population Membrane Permeable-Phenotype (%) [4]: 3%
- Population Mitochondria Different-Phenotype (%) [4]: 3%
- Population Mitotic Cells (%) [4]: 62%
- Population Pyknosed Nuclei (%) [4]: 24%
- Population Tubulin-Different-Phenotype (%) [4]: 51%
- Total Cell Count [4]: 156
- Population Apoptotic (%) [5]: 33%
- Population Fragmented Nuclei (%) [5]: 10%
- Population Healthy Nuclei (%) [5]: 86%
- Population Hoechst High Intensity Objects (%) [5]: 3%
- Population Membrane Permeable-Phenotype (%) [5]: 0%
- Population Mitochondria Different-Phenotype (%) [5]: 2%
- Population Mitotic Cells (%) [5]: 66%
- Population Normal (%) [5]: 96%
- Population Pyknosed Nuclei (%) [5]: 4%
- Population Tubulin-Different-Phenotype (%) [5]: 17%
- Total Cell Count [5]: 156
- Population Apoptotic (%) [6]: 32%
- Population Fragmented Nuclei (%) [6]: 23%
- Population Healthy Nuclei (%) [6]: 58%
- Population Hoechst High Intensity Objects (%) [6]: 6%
- Population Membrane Permeable-Phenotype (%) [6]: 9%
- Population Mitochondria Different-Phenotype (%) [6]: 11%
- Population Mitotic Cells (%) [6]: 68%
- Population Normal (%) [6]: 93%
- Population Pyknosed Nuclei (%) [6]: 18%
- Population Tubulin-Different-Phenotype (%) [6]: 39%
- Total Cell Count [6]: 147
- Population Apoptotic (%) [7]: 50%
- Population Fragmented Nuclei (%) [7]: 8%
- Population Healthy Nuclei (%) [7]: 77%
- Population Hoechst High Intensity Objects (%) [7]: 2%
- Population Membrane Permeable-Phenotype (%) [7]: 1%
- Population Mitochondria Different-Phenotype (%) [7]: 1%
- Population Mitotic Cells (%) [7]: 50%
- Population Normal (%) [7]: 97%
- Population Pyknosed Nuclei (%) [7]: 13%
- Population Tubulin-Different-Phenotype (%) [7]: 20%
- Total Cell Count [7]: 138
- Population Apoptotic (%) [8]: 40%
- Population Fragmented Nuclei (%) [8]: 34%
- Population Healthy Nuclei (%) [8]: 52%
- Population Hoechst High Intensity Objects (%) [8]: 5%
- Population Membrane Permeable-Phenotype (%) [8]: 3%
- Population Mitochondria Different-Phenotype (%) [8]: 5%
- Population Mitotic Cells (%) [8]: 59%
- Population Normal (%) [8]: 94%
- Population Tubulin-Different-Phenotype (%) [8]: 39%
- Total Cell Count [8]: 170
- Population Apoptotic (%) [9]: 25%
- Population Fragmented Nuclei (%) [9]: 12%
- Population Healthy Nuclei (%) [9]: 79%
- Population Hoechst High Intensity Objects (%) [9]: 4%
- Population Membrane Permeable-Phenotype (%) [9]: 0%
- Population Mitochondria Different-Phenotype (%) [9]: 2%
- Population Mitotic Cells (%) [9]: 75%
- Population Normal (%) [9]: 95%
- Population Pyknosed Nuclei (%) [9]: 8%
- Population Tubulin-Different-Phenotype (%) [9]: 23%
- Total Cell Count [9]: 155
- Population Apoptotic (%) [10]: 38%
- Population Fragmented Nuclei (%) [10]: 23%
- Population Healthy Nuclei (%) [10]: 58%
- Population Hoechst High Intensity Objects (%) [10]: 3%
- Population Membrane Permeable-Phenotype (%) [10]: 9%
- Population Mitochondria Different-Phenotype (%) [10]: 8%
- Population Mitotic Cells (%) [10]: 61%
- Population Normal (%) [10]: 96%
- Population Pyknosed Nuclei (%) [10]: 17%
- Population Tubulin-Different-Phenotype (%) [10]: 44%
- Total Cell Count [10]: 152
- Population Apoptotic (%) [11]: 50%
- Population Fragmented Nuclei (%) [11]: 19%
- Population Healthy Nuclei (%) [11]: 72%
- Population Hoechst High Intensity Objects (%) [11]: 5%
- Population Membrane Permeable-Phenotype (%) [11]: 2%
- Population Mitochondria Different-Phenotype (%) [11]: 5%
- Population Mitotic Cells (%) [11]: 50%
- Population Normal (%) [11]: 94%
- Population Pyknosed Nuclei (%) [11]: 7%
- Population Tubulin-Different-Phenotype (%) [11]: 29%
- Total Cell Count [11]: 136
- Population Apoptotic (%) [12]: 60%
- Population Fragmented Nuclei (%) [12]: 32%
- Population Healthy Nuclei (%) [12]: 60%
- Population Hoechst High Intensity Objects (%) [12]: 3%
- Population Membrane Permeable-Phenotype (%) [12]: 3%
- Population Mitochondria Different-Phenotype (%) [12]: 1%
- Population Mitotic Cells (%) [12]: 40%
- Population Normal (%) [12]: 96%
- Population Pyknosed Nuclei (%) [12]: 6%
- Population Tubulin-Different-Phenotype (%) [12]: 28%
- Total Cell Count [12]: 156
